Converted amounts (≈) assume the structure as drawn.
What was measured:
[1] = Antitumor activity against mouse EAC cells assessed as non viable cells at 100 ug/mL after 2 hrs by trypan blue exclusion test; format: functional, Ehrlich
Procedure, shortened: (§1)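 Cells came from the ascitic fluid of preinoculated female Swiss albino mice and were suspended in medium with glutamine, fetal calf serum and antibiotics. Compound from DMSO dilutions was added as 0.1 mL, equal to the stated µg level, to medium plus 0.1 mL cell suspension (2 × 10^6). After 2 h at 37 °C, the percentage of non-viable cells was counted by trypan blue exclusion.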

[2] = Antitumor activity against mouse EAC cells assessed as non viable cells at 50 ug/mL after 2 hrs by trypan blue exclusion test; format: functional, Ehrlich; procedure, shortened: as §1
[3] = Antitumor activity against mouse EAC cells assessed as non viable cells at 25 ug/mL after 2 hrs by trypan blue exclusion test; format: functional, Ehrlich; procedure, shortened: as §1
[4] = Antitumor activity against mouse EAC cells assessed as non viable cells at 10 ug/mL after 2 hrs by trypan blue exclusion test; format: functional, Ehrlich; procedure, shortened: as §1
[5] = Antitumor activity against mouse EAC cells assessed as non viable cells after 2 hrs by trypan blue exclusion test; format: functional, cell-based; conditions: Ehrlich
Procedure, shortened: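 EAC cells were aspirated from the ascitic fluid of preinoculated female Swiss albino mice and suspended in medium containing glutamine, fetal calf serum, streptomycin and penicillin. Tubes received compound from DMSO dilutions (0.1 mL, corresponding to 100, 50, 25 or 10 µg) plus 0.1 mL cells and were held at 37 °C for 2 h. Non-viable cells were counted by trypan blue exclusion, and IC50 was read from the survival-versus-concentration curve.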

SMILES: N#CC1=C(N)N(c2ccc(S(N)(=O)=O)cc2)C2=C(C(=O)CCC2)C1/C=C/c1ccccc1 (stereo not given)
- Activity [1]: 45%
- Activity [2]: 40%
- Activity [3]: 10%
- Activity [4]: 2%
- IC50 [5]: > 100 µg/mL

SMILES: Cc1ccc(C2C(C#N)=C(N)N(c3ccc(S(N)(=O)=O)cc3)C3=C2C(=O)CCC3)cc1 (stereo not given)
- Activity [1]: 100%
- Activity [2]: 50%
- Activity [3]: 30%
- Activity [4]: 30%
- IC50 [5]: 50 µg/mL (≈ 115 µM)

SMILES: N#CC1=C(N)N(c2ccc(S(N)(=O)=O)cc2)C2=C(C(=O)CCC2)C1c1ccc(O)cc1 (stereo not given)
- Activity [1]: 100%
- Activity [2]: 100%
- Activity [3]: 95%
- Activity [4]: 90%
- IC50 [5]: 3 µg/mL (≈ 6.87 µM)

SMILES: COc1ccccc1C1C(C#N)=C(N)N(c2ccc(S(N)(=O)=O)cc2)C2=C1C(=O)CCC2 (stereo not given)
- Activity [1]: 0%
- Activity [2]: 0%
- Activity [3]: 0%
- Activity [4]: 0%
- IC50 [5]: > 100 µg/mL

SMILES: N#CC1=C(N)N(c2ccc(S(N)(=O)=O)cc2)C2=C(C(=O)CCC2)C1c1ccccc1 (stereo not given)
- Activity [1]: 40%
- Activity [2]: 40%
- Activity [3]: 30%
- Activity [4]: 10%
- IC50 [5]: > 100 µg/mL

SMILES: Cc1ccc(C2C(C#N)=C(N)N(c3ccc(S(N)(=O)=O)cc3)C3=C2C(=O)CCC3)o1 (stereo not given)
- Activity [1]: 45%
- Activity [2]: 40%
- Activity [3]: 10%
- Activity [4]: 2%
- IC50 [5]: > 100 µg/mL

SMILES: N#CC1=C(N)N(c2ccc(S(N)(=O)=O)cc2)C2=C(C(=O)CCC2)C1c1cccs1 (stereo not given)
- Activity [1]: 100%
- Activity [2]: 88%
- Activity [3]: 80%
- Activity [4]: 70%
- IC50 [5]: 5 µg/mL (≈ 11.7 µM)

SMILES: COc1ccc(C2C(C#N)=C(N)N(c3ccc(S(N)(=O)=O)cc3)C3=C2C(=O)CCC3)c2ccccc12 (stereo not given)
- Activity [1]: 90%
- Activity [2]: 30%
- Activity [3]: 10%
- Activity [4]: 10%
- IC50 [5]: 70 µg/mL (≈ 140 µM)

SMILES: N#CC1=C(N)N(c2ccc(S(N)(=O)=O)cc2)C2=C(C(=O)CCC2)C1c1ccco1 (stereo not given)
- Activity [1]: 10%
- Activity [2]: 5%
- Activity [3]: 0%
- Activity [4]: 0%
- IC50 [5]: > 100 µg/mL

SMILES: COc1ccc(C2C(C#N)=C(N)N(c3ccc(S(N)(=O)=O)cc3)C3=C2C(=O)CCC3)cc1 (stereo not given)
- Activity [1]: 100%
- Activity [2]: 90%
- Activity [3]: 50%
- Activity [4]: 30%
- IC50 [5]: 25 µg/mL (≈ 55.5 µM)

SMILES: N#CC1=C(N)N(c2ccc(S(N)(=O)=O)cc2)C2=C(C(=O)CCC2)C1c1ccc([N+](=O)[O-])cc1 (stereo not given)
- Activity [1]: 100%
- Activity [2]: 95%
- Activity [3]: 80%
- Activity [4]: 85%
- IC50 [5]: 2.5 µg/mL (≈ 5.37 µM)

SMILES: COc1cc(OC)c(C2C(C#N)=C(N)N(c3ccc(S(N)(=O)=O)cc3)C3=C2C(=O)CCC3)cc1OC (stereo not given)
- Activity [1]: 100%
- Activity [2]: 100%
- Activity [3]: 72%
- Activity [4]: 40%
- IC50 [5]: 12 µg/mL (≈ 23.5 µM)

SMILES: CCOc1cc(C2C(C#N)=C(N)N(c3ccc(S(N)(=O)=O)cc3)C3=C2C(=O)CCC3)ccc1OC (stereo not given)
- Activity [1]: 100%
- Activity [2]: 70%
- Activity [3]: 60%
- Activity [4]: 50%
- IC50 [5]: 10 µg/mL (≈ 20.2 µM)

SMILES: COc1cc(C2C(C#N)=C(N)N(c3ccc(S(N)(=O)=O)cc3)C3=C2C(=O)CCC3)ccc1O (stereo not given)
- Activity [1]: 100%
- Activity [2]: 90%
- Activity [3]: 50%
- Activity [4]: 0%
- IC50 [5]: 25 µg/mL (≈ 53.6 µM)

SMILES: N#CC1=C(N)N(c2ccc(S(N)(=O)=O)cc2)C2=C(C(=O)CCC2)C1c1cccc([N+](=O)[O-])c1 (stereo not given)
- Activity [1]: 71%
- Activity [2]: 73%
- Activity [3]: 50%
- Activity [4]: 42%
- IC50 [5]: 25 µg/mL (≈ 53.7 µM)

SMILES: N#CC1=C(N)N(c2ccc(S(N)(=O)=O)cc2)C2=C(C(=O)CCC2)C1c1c(O)ccc2ccccc12 (stereo not given)
- Activity [1]: 15%
- Activity [2]: 5%
- Activity [3]: 0%
- Activity [4]: 0%
- IC50 [5]: > 100 µg/mL

SMILES: COc1ccc2ccccc2c1C1C(C#N)=C(N)N(c2ccc(S(N)(=O)=O)cc2)C2=C1C(=O)CCC2 (stereo not given)
- Activity [1]: 80%
- Activity [2]: 70%
- Activity [3]: 62%
- Activity [4]: 40%
- IC50 [5]: 12.5 µg/mL (≈ 25 µM)

SMILES: N#CC1=C(N)N(c2ccc(S(N)(=O)=O)cc2)C2=C(C(=O)CCC2)C1c1ccc(Cl)cc1Cl (stereo not given)
- Activity [1]: 95%
- Activity [2]: 65%
- Activity [3]: 50%
- Activity [4]: 40%
- IC50 [5]: 25 µg/mL (≈ 51.1 µM)

SMILES: COc1cccc2c1C(=O)c1c(O)c3c(c(O)c1C2=O)C[C@@](O)(C(=O)CO)C[C@@H]3O[C@H]1C[C@H](N)[C@H](O)[C@H](C)O1 [DOXORUBICIN]
- Activity [1]: 100%
- Activity [2]: 60%
- Activity [3]: 39%
- Activity [4]: 20%
- IC50 [5]: 37.5 µg/mL (≈ 69 µM)
